ChEMBL document CHEMBL1287652, “QSAR modeling, synthesis and bioassay of diverse leukemia RPMI-8226 cell line active agents” (2010)

Legend:
Format in all cases: functional
[1] = tested on: HL-60(TB); assay: Antitumor activity against human HL-60(TB) cells at 10 uM after 48 hrs by sulforhodamine B assay relative to control; details: HL-60, 48 h
Outline: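 Single-dose NCI screen. Cells were in RPMI-1640 with 5% FBS and 2 mM L-glutamine, plated by doubling time and held 24 h at 37 °C in 5% CO2 before dosing. Exposure was 48 h. Suspension cells were fixed in situ with TCA (final 16%), SRB-stained, and read at 515 nm. Percentage growth was expressed relative to untreated control cells.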

[2] = tested on: SK-OV-3; assay: Antitumor activity against human SKOV3 cells at 10 uM after 48 hrs by sulforhodamine B assay relative to control; details: SK-OV-3, 48 h, values are per cent of control
Outline: (§1)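 NCI panel lines were grown in RPMI-1640 with 5% FBS and 2 mM L-glutamine and seeded at 5000–40,000 cells/well according to doubling time. After 24 h at 37 °C, 5% CO2, one dose from a DMSO stock was added for 48 h. Cells were TCA-fixed (10% final adherent, 16% suspension), SRB-stained and read at 515 nm. Percent growth is relative to untreated control.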

[3] = tested on: OVCAR-8; assay: Antitumor activity against human OVCAR8 cells at 10 uM after 48 hrs by sulforhodamine B assay relative to control; details: OVCAR-8, 48 h, values are per cent of control; outline: as §1
[4] = tested on: MCF7; assay: Antitumor activity against human MCF7 cells at 10 uM after 48 hrs by sulforhodamine B assay relative to control; details: MCF7, 48 h, values are per cent of control
Outline: (§2)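 Single-dose screen in a 55-line panel. Cells in RPMI-1640 with 5% FBS and 2 mM glutamine were preincubated for 24 h, then exposed to compound (DMSO stock diluted in medium) for 48 h at 37 °C with 5% CO2. Cells were fixed with cold TCA, stained with 0.4% SRB in 1% acetic acid, and dye was solubilized in 10 mM Tris base and read at 515 nm. Growth is given as percent of untreated control.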

[5] = tested on: UO-31; assay: Antitumor activity against human UO31 cells at 10 uM after 48 hrs by sulforhodamine B assay relative to control; details: UO-31, 48 h, values are per cent of control
Outline: (§3)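 NCI panel line grown in RPMI-1640 with 5% FBS and 2 mM L-glutamine, plated at 5000–40,000 cells/well, 24 h preincubation. Single final 10 µM from DMSO stock, 48 h at 37 °C, 5% CO2. TCA fixation (10% adherent, 16% suspension), SRB stain, absorbance 515 nm. Percent growth relative to untreated control.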

[6] = tested on: T47D; assay: Antitumor activity against human T47D cells at 10 uM after 48 hrs by sulforhodamine B assay relative to control; details: values are per cent of control; outline: as §3
[7] = tested on: U-251; assay: Antitumor activity against human U251 cells at 10 uM after 48 hrs by sulforhodamine B assay relative to control; details: U-251, 48 h, values are per cent of control; outline: as §3
[8] = tested on: HCT-116; assay: Antitumor activity against human HCT116 cells at 10 uM after 48 hrs by sulforhodamine B assay relative to control; details: HCT-116, 48 h, values are per cent of control; outline: as §2
[9] = tested on: HOP-62; assay: Antitumor activity against human HOP62 cells at 10 uM after 48 hrs by sulforhodamine B assay relative to control; details: HOP-62, 48 h, values are per cent of control; outline: as §2
[10] = tested on: A549; assay: Antitumor activity against human A549 cells at 10 uM after 48 hrs by sulforhodamine B assay relative to control; details: A549, 48 h, values are per cent of control; outline: as §2
[11] = tested on: OVCAR-3; assay: Antitumor activity against human OVCAR-3 cells at 10 uM after 48 hrs by sulforhodamine B assay relative to control; details: OVCAR-3, 48 h, values are per cent of control; outline: as §1
[12] = tested on: OVCAR-4; assay: Antitumor activity against human OVCAR4 cells at 10 uM after 48 hrs by sulforhodamine B assay relative to control; details: OVCAR-4, 48 h, values are per cent of control; outline: as §1
[13] = tested on: M14; assay: Antitumor activity against human M14 cells at 10 uM after 48 hrs by sulforhodamine B assay relative to control; details: M14, 48 h, values are per cent of control; outline: as §2
[14] = tested on: EKVX; assay: Antitumor activity against human EKVX cells at 10 uM after 48 hrs by sulforhodamine B assay relative to control; details: values are per cent of control; outline: as §2
[15] = tested on: SK-MEL-28; assay: Antitumor activity against human SK-MEL-28 cells at 10 uM after 48 hrs by sulforhodamine B assay relative to control; details: SK-MEL-28, 48 h, values are per cent of control; outline: as §1
[16] = tested on: MOLT-4; assay: Antitumor activity against human MOLT4 cells at 10 uM after 48 hrs by sulforhodamine B assay relative to control; details: MOLT-4, 48 h, values are per cent of control; outline: as §1
[17] = tested on: NCI/ADR-RES; assay: Antitumor activity against human NCI/ADR-RES cells at 10 uM after 48 hrs by sulforhodamine B assay relative to control; details: values are per cent of control; outline: as §1
[18] = tested on: DU-145; assay: Antitumor activity against human DU145 cells at 10 uM after 48 hrs by sulforhodamine B assay relative to control; details: DU-145, 48 h, values are per cent of control; outline: as §2
[19] = tested on: HT-29; assay: Antitumor activity against human HT-29 cells at 10 uM after 48 hrs by sulforhodamine B assay relative to control; details: HT-29, 48 h, values are per cent of control; outline: as §2
[20] = tested on: SK-MEL-5; assay: Antitumor activity against human SK-MEL-5 cells at 10 uM after 48 hrs by sulforhodamine B assay relative to control; details: SK-MEL-5, 48 h, values are per cent of control; outline: as §1
[21] = tested on: NCI-H226; assay: Antitumor activity against human NCI-H226 cells at 10 uM after 48 hrs by sulforhodamine B assay relative to control; details: NCI-H226, 48 h, values are per cent of control; outline: as §1
[22] = tested on: SF-539; assay: Antitumor activity against human SF539 cells at 10 uM after 48 hrs by sulforhodamine B assay relative to control; details: SF-539, 48 h, values are per cent of control; outline: as §1
[23] = tested on: OVCAR-5; assay: Antitumor activity against human OVCAR5 cells at 10 uM after 48 hrs by sulforhodamine B assay relative to control; details: OVCAR-5, 48 h, values are per cent of control; outline: as §1
[24] = tested on: BT-549; assay: Antitumor activity against human BT549 cells at 10 uM after 48 hrs by sulforhodamine B assay relative to control; details: BT-549, 48 h, values are per cent of control; outline: as §2
[25] = tested on: SW-620; assay: Antitumor activity against human SW620 cells at 10 uM after 48 hrs by sulforhodamine B assay relative to control; details: SW-620, 48 h, values are per cent of control; outline: as §3
[26] = tested on: MDA-MB-435; assay: Antitumor activity against human MDA-MB-435 cells at 10 uM after 48 hrs by sulforhodamine B assay relative to control; details: MDA-MB-435, 48 h, values are per cent of control; outline: as §2
[27] = tested on: HCT-15; assay: Antitumor activity against human HCT15 cells at 10 uM after 48 hrs by sulforhodamine B assay relative to control; details: HCT-15, 48 h, values are per cent of control; outline: as §2
[28] = Antitumor activity against human Hs 578T cells at 10 uM after 48 hrs by sulforhodamine B assay relative to control; details: values are per cent of control; outline: as §2

Row | SMILES | inhibition at 10 µM [1] | growth, % of control at 10 µM [2] | growth, % of control at 10 µM [3] | growth, % of control at 10 µM [4] | growth, % of control at 10 µM [5] | growth, % of control at 10 µM [6] | growth, % of control at 10 µM [7] | growth, % of control at 10 µM [8] | growth, % of control at 10 µM [9] | growth, % of control at 10 µM [10] | growth, % of control at 10 µM [11] | growth, % of control at 10 µM [12] | growth, % of control at 10 µM [13] | growth, % of control at 10 µM [14] | growth, % of control at 10 µM [15] | growth, % of control at 10 µM [16] | growth, % of control at 10 µM [17] | growth, % of control at 10 µM [18] | growth, % of control at 10 µM [19] | growth, % of control at 10 µM [20] | other results
1 | O=C(Nc1ccc(Cl)cc1)Nc1ccc(OCCCOc2ccc(NC(=O)Nc3ccc(Cl)cc3)cc2)cc1 | 105% | 122% | 64.1% | 103% | 68.8% | 106% | 103% | 94.8% | 96.2% | 107% | 112% | 110% | 96.7% | 95% | 111% | 118% | 99.8% | 121% | 114% | > 100% | growth, % of control at 10 µM [21]: 123%; growth, % of control at 10 µM [22]: 91.8%; growth, % of control at 10 µM [23]: 94.6%; growth, % of control at 10 µM [24]: 102%; growth, % of control at 10 µM [25]: 104%; growth, % of control at 10 µM [26]: 110%; growth, % of control at 10 µM [27]: 117%; growth, % of control at 10 µM [28]: 85.4%
2 | COc1ccc(NC(=O)Nc2ccc(OCCCOc3ccc(NC(=O)Nc4ccc(OC)cc4)cc3)cc2)cc1 | 90.4% | 88.4% | 70.1% | 55% | 71.4% | 83.6% | 89.8% | 83.3% | 95.7% | 111% | 116% | 109% | 95.5% | 86.7% | 204% | 95.5% | 94.4% | 107% | 107% | 99.5% | growth, % of control at 10 µM [21]: 121%; growth, % of control at 10 µM [22]: 86.7%; growth, % of control at 10 µM [23]: 88.4%; growth, % of control at 10 µM [24]: 88.1%; growth, % of control at 10 µM [25]: 118%; growth, % of control at 10 µM [26]: 109%; growth, % of control at 10 µM [27]: 118%; growth, % of control at 10 µM [28]: 88.2%
3 | COc1ccc(NC(=O)Nc2ccccc2OCCCOc2ccccc2NC(=O)Nc2ccc(OC)cc2)cc1 | 18.8% | 7.9% | -65.3% | 28.2% | -20.7% | 9.2% | -50.9% | -36.8% | 38.5% | -80% | -11.4% | -67.2% | 61.4% | 2.2% | 45.7% | -5.8% | 59.8% | 39.4% | 54.9% | 48.7% | growth, % of control at 10 µM [21]: 87.1%; growth, % of control at 10 µM [22]: -29.6%; growth, % of control at 10 µM [23]: 46%; growth, % of control at 10 µM [24]: 81.2%; growth, % of control at 10 µM [25]: 0.7%; growth, % of control at 10 µM [26]: 41.6%; growth, % of control at 10 µM [27]: 65.5%; growth, % of control at 10 µM [28]: 46.4%
